Paper PMC4767637 (Journal of molecular biology, 2016)
Substitutions are numbered along the chain they refer to. Names may count otherwise.

B1: pSTAT3: Tyr-705-phosphorylated STAT3 (protein)
chain: GQANHPTAAVVTEKQQMLEQHLQDVRKRVQDLEQKMKVVENLQDDFDFNYKTLKSQGDMQDLNGNNQSVTRQKMQQLEQMLTALDQMRRSIVSELAGLLSAMEYVQKTLTDEELADWKRRQQIACIGGPPNICLDRLENWITSLAESQLQTRQQIKKLEELQQKVSYKGDPIVQHRPMLEERIVELFRNLMKSAFVVERQPCMPMHPDRPLVIKTGVQFTTKVRLLVKFPELNYQLKIKVCIDKDSGDVAALRGSRKFNILGTNTKVMNMEESNNGSLSAEFKHLTLREQRCGNGGRANCDASLIVTEELHLITFETEVYHQGLKIDLETHSLPVVVISNICQMPNAWASILWYNMLTNNPKNVNFFTKPPIGTWDQVAEVLSWQFSSTTKRGLSIEQLTTLAEKLLGPGVNYSGCQITWAKFCKENMAGKGFSFWVWLDNIIDLVKKYILALWNEGYIMGFISKERERAILSTKPPGTFLLRFSESSKEGGVTFTWVEKDISGKTQIQSVEPYTKQQLNNMSFAEIIMGYKIMDATNILVSPLVYLYPDIPKEEAFGKYCRPESQEHPEADPGSAAPYLKTKFI
modifications: phosphotyrosine at 705; left off: His6, C-terminal, state not stated
B2: I568F: HIES associated STAT3 mutation in the LD (protein)
chain: B1 chain with I442F
modifications: left off: His6, C-terminal, state not stated

Experiments:
pSTAT3 homodimer [1] = assay: NMR CSP of pSTAT3 dimer versus uSTAT3; assay type: binding, human; conditions: 2D 13C-1H HMQC, 25 °C
pSTAT3 = assay: 13C SQ-CPMG relaxation dispersion; design: species or system human; conditions: 35 °C, 600 and 700 MHz, ~170 μM pSTAT3
pSTAT3 homodimer [2] = assay: van't Hoff analysis of pSTAT3 monomer-dimer equilibrium by HMQC; assay type: binding, human; conditions: 25-45 °C, 700 MHz
Summary of the method: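 His-tagged pSTAT3 (127-711), co-expressed with tyrosine kinase in E. coli TKB1, deuterated with Ile Cδ1 methyl 13CH3 labeling, in deuterated 10 mM MES pH 5.5, 2 mM TCEP, 0.03% sodium azide, 100% D2O. 2D 1H-13C HMQC at 700 MHz at 25, 30, 32, 34, 36, 38, 40 and 45 °C. Keq is the population ratio of exchanging species (a) and (b); ΔH0 and ΔS0 come from a linear fit of ln(Keq) vs 1/T.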

I568F STAT3 = assay: NMR CSP of I568F STAT3 relative to WT; design: species or system human; conditions: 2D 13C-1H HMQC Ile spectra

Row | Molecule | CSPs of pSTAT3 dimer (pSTAT3 homodimer [1]) | change in Rex of I568, pSTAT3 dimer versus pY904-bound uSTAT3 (pSTAT3) | ΔS° of monomer-dimer equilibrium (I568 and I654) (pSTAT3 homodimer [2]; residues I568 (LD) and I654 (SH2)) [cal/mol•K] | ΔS° of monomer-dimer equilibrium (I653 and I711) (pSTAT3 homodimer [2]; residues I653 and I711) [cal/mol•K] | CSP of I568F mutant relative to WT (I568F STAT3)
1 | B1 | Additional CSPs unique to pSTAT3 were observed at I653 and I711 | Larger increases in the Rex of I568 were observed for the dimeric pSTAT3 than for pY904-bound uSTAT3 | 47.0 ± 3.7 | 42.2 ± 1.6 | 
2 | B2 |  |  |  |  | significant CSP relative to WT protein in all structured domains of STAT3, from the CCD to SH2
